# Assay outcomes from PubChem.
# This is a sample that favours compounds with a hit; in the whole collection about 9.6% have one here.
# bCat KO growth: primary screen for growth suppressors in beta-catenin knockout HCT116 cells (colon tumor, human); HCT116 beta-catenin knockout viability, CellTiter-Glo, 60 h; hits give low values; hit rate 1.5% among 140,000; viability, % at 10 µM;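 active = viability at or under a set limit, the compound median less 4 SD, cut at about 6% in these data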
# HCT116 PTEN-null: growth suppression of PTEN-null HCT116, primary screen, cell-based, CellTiter-Glo; HCT116 PTEN-null viability, 60 h; hits give low values; AID 827, 2007; hit rate 1.2% among 140,000; viability, % at 10 µM;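 active = viability at or below a set limit, 4 SD under the median of all tested compounds, cut at about 3.7% in these data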;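 also: PTEN knockout HCT116 line with beta catenin targeted HCT116 as companion control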
# PMI act: activators of human PMI, primary screen, biochemical, fluorescence intensity, near-Km mannose 6-phosphate | Mannose-6-phosphate isomerase (Homo sapiens), P34949 | purified human PMI, coupled resazurin fluorescence, 20 min; hits give high values; 1 = vehicle control, 0 substrate-free wells | activation factor at 20 µM | hit rate 0.005% among 190,000 | AID 1214, 2008;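 active = activation factor of 2 or more at 20 µM, relative to plate controls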
# Target sequence (P34949 whole entry, looked up): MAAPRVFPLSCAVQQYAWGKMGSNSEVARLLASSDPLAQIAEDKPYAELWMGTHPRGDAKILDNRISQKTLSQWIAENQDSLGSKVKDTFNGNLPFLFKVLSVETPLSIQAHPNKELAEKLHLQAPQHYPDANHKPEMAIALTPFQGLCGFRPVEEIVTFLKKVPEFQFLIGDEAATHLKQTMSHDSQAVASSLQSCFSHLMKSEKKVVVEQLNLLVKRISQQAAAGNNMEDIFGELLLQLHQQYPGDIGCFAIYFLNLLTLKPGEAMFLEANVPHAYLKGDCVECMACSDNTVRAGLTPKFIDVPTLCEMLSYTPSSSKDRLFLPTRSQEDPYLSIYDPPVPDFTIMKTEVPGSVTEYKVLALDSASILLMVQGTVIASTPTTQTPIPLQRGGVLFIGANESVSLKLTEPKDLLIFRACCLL
# PMI act satM6P: human PMI activators, high substrate, primary screen, biochemical, fluorescence intensity, near-saturating mannose 6-phosphate; coupled PMI enzyme assay, resazurin fluorescence, 20 min; hits give high values; 1 = untreated enzyme, 0 = substrate-free blank; activation factor at 20 µM; hit rate 0.34% among 190,000;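 active = activation factor of 2 or more at 20 µM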
#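 Test system: human phosphomannose isomerase with PGI, G6PDH, diaphorase coupling enzymes; amount: 15 ng/mL PMI; incubation: enzyme reaction with compound 20 min at room temperature; technique: resorufin fluorescence (Ex 544/Em 590 nm) from resazurin via diaphorase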
# L major viab: Leishmania major promastigote growth inhibition, primary screen; Leishmania major promastigotes, resazurin fluorescence viability; inhibition, % at 10 µM; hit rate 9% among 200,000; AID 1063, 2008; in the data active = inhibition above about 50%;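 also: promastigotes grown with compound for 44 hours at 28 °C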
# Numbers stand for hits; 0 = inactive; - = no result shown.
SMILES,bCat KO growth,HCT116 PTEN-null,PMI act,PMI act satM6P,L major viab
Cc1ccccc1Cn1ccc(NC(=O)c2nn(C)cc2[N+](=O)[O-])n1,3.8,2.1,0,0,0
O=C(NC(=S)N1CCN(C/C=C/c2ccccc2)CC1)c1c(F)cccc1F,0,0,0,0,0
O=C(c1ccccc1F)N1CCN(c2ccc([N+](=O)[O-])c3ncccc23)CC1,0,0,0,0,0
CCOC(=O)c1noc(C)c1C(=O)Nc1nccs1,-,-,0,0,0
CC1=CC(C)(C)N2C(=O)C3(SCC(=O)N3c3ccc(F)cc3)c3cc(C)cc1c32 (stereo unspecified),0,0,0,0,92
CCOc1ccc(NC(=S)N=Nc2c(O)[nH]c3ccccc23)cc1,-,-,0,0,97.8
C=C(C)c1cccc(C(C)(C)NC(=O)NCc2ccc(OC)c(OC)c2)c1,0,0,0,0,0
CCOC(=O)N1CCN(CCC(=O)Nc2ccc(Br)c(C)c2)CC1,-,-,0,0,85.4
CC(C)SC1=NC(C)(C)C=C(/C=C/c2ccc(Cl)cc2Cl)N1,0,0,0,0,95
CC1CCN(S(=O)(=O)c2ccc(C(=O)NNC(=O)C3CC3)cc2)CC1,-,-,0,0,0
CCOC(=O)Cc1csc(NC(=O)NC2(C(F)(F)F)Oc3cc(Cl)c(Cl)cc3O2)n1,0,0,0,0,0
COc1ccc(C/C(O)=C(\C#N)c2nc3ccccc3[nH]2)cc1OC,0,0,0,0,0
COc1ccc(NC(=O)C(Sc2nnc(-c3ccncc3)n2-c2ccccc2C)c2ccccc2)cc1Cl (stereo unspecified),0,0,0,0,99
CC(C)CCn1c(SCC(=O)N2CC(=O)Nc3ccccc32)nc2scc(-c3cccs3)c2c1=O,0,-,0,0,0
CN(C(=O)CSc1nc(-c2ccccc2)cn1N)C(c1ccccc1)c1ccccc1,0,0,0,0,100
COc1ccc(N2CCN(C(c3cccc(OC)c3OC)c3nnnn3C3CCCC3)CC2)cc1 (stereo unspecified),0,0,0,0,71.5
Cc1c(N=C2SCC(=O)N2/N=C/c2ccccc2Cl)c(=O)n(-c2ccccc2)n1C,0,0,0,0,0
CC(=O)O[C@]1(C(C)=O)CC[C@H]2[C@@H]3C=C(Cl)C4=CC(=O)CC[C@]4(C)[C@H]3CC[C@@]21C,0,0,0,0,68
CC1CCN(CCCCOc2ccccc2Br)CC1,0,0,0,0,100
Cc1ccc(NS(=O)(=O)c2cc(NC(=O)C(C)Oc3ccccc3)ccc2C)c(C)c1 (stereo unspecified),0,0,0,0,98
CCn1ncc(Br)c1C(=O)N(C)C12CC3CC(CC(C3)C1)C2,0,0,0,0,51
CCOC(=O)N1CCN(CC(O)COc2ccccc2C(C)(C)C)CC1 (stereo unspecified),0,0,0,0,0
Cc1ccccc1S(=O)(=O)c1c(C)cc(C)n(C(C)C)c1=O,0,0,0,0,89
Oc1ccc2ccccc2c1/C=N/c1nccs1,0,0,0,0,0
CCNC(=S)N1CCN(S(=O)(=O)c2cccc(C(F)(F)F)c2)CC1,0,0,0,0,0
SMILES,bCat KO growth,HCT116 PTEN-null,PMI act,PMI act satM6P,L major viab
COc1ccccc1N1C[C@@H]2C[C@@H](c3ccco3)N3CCC[C@@]23C1=O,-,-,0,0,0
Cc1cc(C)c(OCCNC(=O)c2ccccc2Sc2ccccc2C#N)c(C)c1,0,0,0,0,99.5
Cc1cc(C)n(-c2ccc(C)c(Cl)c2)n1,0,0,0,0,0
O=C(C[n+]1cc(-c2ccccc2)n2c1CCC2)Nc1nc(-c2ccc(F)cc2)cs1,0,0,0,0,0
CN1CCN(S(=O)(=O)c2ccc(Cc3ccc(S(=O)(=O)N4CCN(C)CC4)cc3)cc2)CC1,0,0,0,0,64.7
COc1nc(-c2ccccc2)cc(-c2ccc(OC)c(OC)c2)n1,0,0,0,0,61
Cc1ccc(NCc2ccc(O)c3ncccc23)cc1,-,-,0,0,0
COc1ccccc1/C=C(\NC(=O)c1ccc(OC)c(OC)c1)C(=O)Nc1cc([N+](=O)[O-])ccc1C,0,0,0,0,0
Cc1nc(Cl)c(C(=O)NC(=O)Nc2cccc(C(F)(F)F)c2)c(C)c1[N+](=O)[O-],0,0,0,0,0
CCOC(=O)c1cc(-c2ccc(OC)cc2)n(CCC(=O)NC2CCN(Cc3ccccc3)CC2)c1C,-,-,0,0,84
Cc1cc(C(=O)N/N=C/c2cccn2C)n[nH]1,0,0,0,0,0
C=CCNc1nc(Cl)nc(Nc2ccc(OCC)cc2)n1,0,0,0,0,0
O=C(Nc1ccccc1N1CCCC1)c1ccc(Br)o1,0,0,0,2.1,0
COc1cc2c(O)c3c(c(-c4ccc5c(c4)OCO5)c2cc1OC)C(=O)OC3,2.5,2.6,0,0,0
CN(C)c1ccc(NC2=C(Cl)C(=O)c3ccccc3C2=O)cc1,1.6,1.5,0,0,0
CCc1ccc(-c2nc(CN3CCCC(C(=O)O)C3)c(C)o2)cc1 (stereo unspecified),0,0,0,0,0
CCOC(=O)c1c(NC(=S)Nc2ccccc2)sc2c1CCN(CCc1ccccc1)C2,0,0,0,0,79
CCN1CCN(CC(O)COc2ccc(C)c(C)c2)CC1 (stereo unspecified),0,0,0,0,84
COC(=O)c1ccc(CSc2nnc(-c3ccncc3)n2Cc2ccccc2)o1,0,0,0,0,76
O=C(CCc1ccccc1)NNC(=S)NC(=O)c1ccccc1,0,0,0,0,0
COc1ccc(CNC(=O)c2ccc(Br)cc2)cc1,-,-,0,0,0
O=C(/C=C/c1ccccc1[N+](=O)[O-])NC1CCCC1,-,-,0,0,0
CCOC(=O)C1=CN(Cc2ccc(OC)cc2)C=C(C(=O)OCC)C1c1cccs1,-,-,0,0,100
OC(CN1C2=NCCCN2c2ccccc21)c1ccc(Cl)cc1 (stereo unspecified),0,0,0,0,0
COc1cccc2c(=O)n(CC(=O)N3CCCCC3)ccc12,0,0,0,0,0
SMILES,bCat KO growth,HCT116 PTEN-null,PMI act,PMI act satM6P,L major viab
CCNc1ccc(Br)cc(C(=O)/C=C/c2ccc(Cl)cc2Cl)c1=O,2.5,2.2,0,0,98
COc1ccccc1OCCCCN1CCN(c2ccccc2OC)CC1,0,0,0,0,0
O=C(CC1CCCCC1)N1CCCC(c2nc(-c3ccc(S(=O)(=O)N4CCCC4)cc3)no2)C1 (stereo unspecified),0,0,0,0,55
COc1cccc(OCCOCCNCCO)c1,0,0,0,0,0
COc1ccc(OC)c(NC(=O)c2ccc(OC3CSC3)cc2)c1,-,-,0,0,0
Cc1ccc([C@@H]2C[C@H]3CN(Cc4cccc(Cl)c4)C(=O)[C@]34CCCN24)o1,-,-,0,0,0
Clc1ccc(SCCOCCN2CCCCC2)cc1,0,0,0,0,98.2
O=C(NC1CCCCC1)C(c1ccc(Cl)cc1)N1CCC2(CC1)OCCO2 (stereo unspecified),0,0,0,0,0
O=C(CSc1nnc2ccc(-c3ccccc3)nn12)NCC1CCCO1 (stereo unspecified),-,-,0,0,0
Cc1cc(Cl)c(S(=O)(=O)N2CCCCCC2)cc1OCC(=O)NC1CCCCC1,0,0,0,0,96
O=C(COc1ccccc1[N+](=O)[O-])NNC(=O)Nc1cccc2ccccc12,-,-,0,0,0
COc1ccccc1CC(=O)NNS(=O)(=O)c1ccccc1[N+](=O)[O-],-,-,0,0,0
